Source: ChEMBL document CHEMBL3763127, “Design, synthesis and biological evaluation of novel asperphenamate derivatives” (Eur J Med Chem, 2016)
Active and inactive are the calls of the source. The calls are words filed in the database; no cut-off is given here.

Assays:
Bel-7402 [1] = assay: Induction of apoptosis in human Bel7402 cells assessed as accumulation at subG1 phase at 20 uM after 72 hrs by PI staining-based flow cytometric analysis (reference value: 2.87%); format: functional
HeLa [2] = assay: Induction of apoptosis in human HeLa cells assessed as accumulation at subG1 phase at 20 uM after 72 hrs by PI staining-based flow cytometric analysis (reference value: 2.89%); format: functional
HeLa [3] = assay: Induction of apoptosis in human HeLa cells assessed as accumulation at subG1 phase at 20 uM after 48 hrs by PI staining-based flow cytometric analysis (reference value: 2.89%); format: functional
MCF7 [4] = assay: Induction of autophagy in human MCF7 cells assessed as increase in LC3-2 level at 5 to 10 uM after 48 hrs by Western blot analysis; format: functional, cell-based
Method in brief: (§1)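 Cells were treated with or without compound for 48 h: MCF-7 at 5 and 10 µM, HeLa and BEL-7402 at 20 and 40 µM. Total protein (10 µg) in SDS sample buffer (pH 6.8) was run on 8–15% SDS-PAGE and transferred to PVDF. LC3-I/LC3-II were probed with HRP secondary antibody and ECL detection. The assay was repeated at least three times.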

MCF7 [5] = assay: Induction of autophagy in human MCF7 cells at 10 uM after 72 hrs by MDC staining-based flow cytometric analysis (reference value: 2.54%); format: functional
MCF7 [6] = assay: Induction of autophagy in human MCF7 cells assessed as increase in autophagosome formation at 5 and 10 uM after 72 hrs by MDC staining-based fluorescence microscopic analysis; format: functional, cell-based
MCF7 [7] = assay: Induction of autophagy in human MCF7 cells assessed as increase in autophagosome formation at 5 and 10 uM after 72 hrs by AO staining-based fluorescence microscopic analysis; format: functional, cell-based
Method in brief: (§2)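 Cells in RPMI 1640/10% FBS were exposed to compound or 0.1% DMSO for 72 h: MCF-7 at 5 and 10 µM, HeLa and BEL-7402 at 20 and 40 µM. They were incubated with […] acridine orange for 15 min, washed with PBS, and acidic vesicles were imaged by inverted fluorescence microscopy.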

MCF7 [8] = assay: Induction of cell cycle arrest in human MCF7 cells assessed as accumulation at S phase at 10 uM after 72 hrs by PI staining-based flow cytometric analysis (reference value: 27.09%); format: functional
MCF7 [9] = assay: Induction of cell cycle arrest in human MCF7 cells assessed as accumulation at G0/G1 phase at 10 uM after 72 hrs by PI staining-based flow cytometric analysis (reference value: 50.76%); format: functional
MCF7 [10] = assay: Induction of cell cycle arrest in human MCF7 cells assessed as accumulation at G2/M phase at 10 uM after 48 hrs by PI staining-based flow cytometric analysis (reference value: 19.85%); format: functional
MCF7 [11] = assay: Induction of cell cycle arrest in human MCF7 cells assessed as accumulation at S phase at 10 uM after 48 hrs by PI staining-based flow cytometric analysis (reference value: 27.09%); format: functional
MCF7 [12] = assay: Induction of cell cycle arrest in human MCF7 cells assessed as accumulation at G0/G1 phase at 10 uM after 24 hrs by PI staining-based flow cytometric analysis (reference value: 50.76%); format: functional
MCF7 [13] = assay: Induction of apoptosis in human MCF7 cells assessed as accumulation at subG1 phase at 10 uM after 72 hrs by PI staining-based flow cytometric analysis (reference value: 2.98%); format: functional
MCF7 [14] = assay: Induction of apoptosis in human MCF7 cells assessed as accumulation at subG1 phase at 10 uM after 24 hrs by PI staining-based flow cytometric analysis (reference value: 2.98%); format: functional
[15] = Cytotoxicity against human Bel7402 cells after 3 days by MTT assay; format: functional, cell-based; conditions: Bel-7402, 72 h
Method in brief: (§3)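 MCF-7, HeLa and BEL-7402 cells were grown in RPMI 1640 with 10% heat-inactivated FBS, 1 mM glutamine and penicillin/streptomycin at 37 °C under 5% CO2. They were exposed to compound for 3 days, then read by MTT at 570 nm. Viability was taken as treated/control absorbance, and IC50 was derived from it. Values are mean SD of three independent experiments.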

HeLa [16] = assay: Cytotoxicity against human HeLa cells after 3 days by MTT assay; format: functional, cell-based; conditions: 72 h; method in brief: as §3
MCF7 [17] = assay: Cytotoxicity against human MCF7 cells after 3 days by MTT assay; format: functional, cell-based; conditions: MCF7, 72 h; method in brief: as §3
HeLa [18] = assay: Induction of autophagy in human HeLa cells assessed as increase in autophagosome formation at 20 and 40 uM after 72 hrs by AO staining-based fluorescence microscopic analysis; format: functional, cell-based; method in brief: as §2
Bel-7402 [19] = assay: Induction of autophagy in human Bel7402 cells assessed as increase in autophagosome formation at 20 and 40 uM after 72 hrs by AO staining-based fluorescence microscopic analysis; format: functional, cell-based; method in brief: as §2
Bel-7402 [20] = assay: Induction of autophagy in human Bel7402 cells assessed as increase in LC3-2 level at 20 and 40 uM after 48 hrs by Western blot analysis; format: functional, cell-based; method in brief: as §1
MCF7 [21] = assay: Potency index, ratio of IC50 for cisplatin to IC50 for test compound for cytotoxicity against human MCF7 cells; format: functional
[22] = Potency index, ratio of IC50 for cisplatin to IC50 for test compound for cytotoxicity against human Bel7402 cells; format: functional, Bel-7402
Bel-7402 [23] = assay: Induction of autophagy in human Bel7402 cells assessed as autophagic cell formation at 40 uM after 72 hrs by MDC staining-based flow cytometric analysis (reference value: 3.94%); format: functional
Bel-7402 [24] = assay: Induction of autophagy in human Bel7402 cells assessed as autophagic cell formation at 20 uM after 72 hrs by MDC staining-based flow cytometric analysis (reference value: 3.94%); format: functional
Bel-7402 [25] = assay: Induction of cell cycle arrest in human Bel7402 cells assessed as accumulation at G2/M phase at 20 uM after 72 hrs by PI staining-based flow cytometric analysis (reference value: 22.26%); format: functional
Bel-7402 [26] = assay: Induction of cell cycle arrest in human Bel7402 cells assessed as accumulation at G0/G1 phase at 20 uM after 72 hrs by PI staining-based flow cytometric analysis (reference value: 49.44%); format: functional
HeLa [27] = assay: Induction of cell cycle arrest in human HeLa cells assessed as accumulation at S phase at 20 uM after 72 hrs by PI staining-based flow cytometric analysis (reference value: 24.17%); format: functional
HeLa [28] = assay: Induction of cell cycle arrest in human HeLa cells assessed as accumulation at G0/G1 phase at 20 uM after 72 hrs by PI staining-based flow cytometric analysis (reference value: 45.70%); format: functional
Bel-7402 [29] = assay: Induction of cell cycle arrest in human Bel7402 cells assessed as accumulation at G0/G1 phase at 20 uM after 48 hrs by PI staining-based flow cytometric analysis (reference value: 49.44%); format: functional
HeLa [30] = assay: Induction of cell cycle arrest in human HeLa cells assessed as accumulation at G0/G1 phase at 20 uM after 48 hrs by PI staining-based flow cytometric analysis (reference value: 45.70%); format: functional
HeLa [31] = assay: Induction of cell cycle arrest in human HeLa cells assessed as accumulation at S phase at 20 uM after 48 hrs by PI staining-based flow cytometric analysis (reference value: 24.17%); format: functional

Cc1ccc(S(=O)(=O)N[C@H](Cc2ccccc2)C(=O)OC[C@H](Cc2ccccc2)NC(=O)c2ccccc2)cc1
Activity (Bel-7402 [1]): 3.78% | Activity (HeLa [2]): 2.43% | Activity (HeLa [3]): 2.12% | Activity (MCF7 [4]): Active | Activity (MCF7 [5]): 56.08% | Activity (MCF7 [6]): Active | Activity (MCF7 [7]): Active | Activity (MCF7 [8]): 28.08% | Activity (MCF7 [9]): 48.05% | Activity (MCF7 [10]): 20.05% | Activity (MCF7 [11]): 28.07% | Activity (MCF7 [12]): 52.57% | Activity (MCF7 [13]): 3.76% | Activity (MCF7 [14]): 3.38% | IC50 [15]: 12.5 µM | IC50 (HeLa [16]): 16.8 µM | IC50 (MCF7 [17]): 5.87 µM | Activity (HeLa [18]): Active | Activity (Bel-7402 [19]): Active | Activity (Bel-7402 [20]): Active | Ratio IC50 (MCF7 [21]): 3 | Ratio IC50 [22]: 1.6 | Activity (Bel-7402 [23]): 48.25% | Activity (Bel-7402 [24]): 23.66% | Activity (Bel-7402 [25]): 22.61% | Activity (Bel-7402 [26]): 45.89% | Activity (HeLa [27]): 25.91% | Activity (HeLa [28]): 48.1% | Activity (Bel-7402 [29]): 47.63% | Activity (HeLa [30]): 50.15% | Activity (HeLa [31]): 25.4%
